# Results as given in ChEMBL document CHEMBL1765011, “Synthesis and c-Met kinase inhibition of 3,5-disubstituted and 3,5,7-trisubstituted quinolines: identification of 3-(4-acetylpiperazin-1-yl)-5-(3-nitrobenzylamino)-7- (trifluoromethyl)quinoline as a novel anticancer agent” (J Med Chem, 2011).
# Tests used:
# [1] = molecular target: T1, Hepatocyte growth factor receptor (Homo sapiens, UniProt P08581); test: Inhibition of purified recombinant c-Met after 60 mins by ELISA
# [2] = molecular target: T1, Hepatocyte growth factor receptor; test: Inhibition of purified recombinant c-Met at 10 uM after 60 mins by ELISA
# BaF3 [3] = test: Antiproliferative activity against mouse BAF3 cells expressing TPR-Met after 72 hrs in presence of IL-3; assay type: functional, cell-based; conditions: BaF3, 72 h
# Outline: (§1)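 Cells were seeded and exposed next day to a range of compound concentrations for 72 h. Proliferation was read by sulforhodamine B or MTT assay, and IC50 derived.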
# [4] = molecular target: Hepatocyte growth factor receptor (Mus musculus) (UniProt P16056); test: Inhibition of TPR-MET autophosphorylation in mouse NIH3T3 cells after 4 hrs by Western blotting; assay type: cell-based
# Outline: (§2)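 Exponentially growing cells were treated with compound for 4 h at 37 °C and lysed in SDS sample buffer. Lysates were run on 10% SDS-PAGE and blotted to nitrocellulose. Blots were probed for phospho-c-Met and total c-Met, with GAPDH as loading control, and detected by ECL.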
# [5] = molecular target: Hepatocyte growth factor receptor (Mus musculus) (UniProt P16056); test: Inhibition of TPR-MET autophosphorylation in mouse BaF3 cells after 4 hrs by Western blotting; assay type: cell-based; outline: as §2
# BaF3 [6] = test: Antiproliferative activity against mouse BAF3 cells expressing TPR-Met after 72 hrs in absence of IL-3; assay type: functional, cell-based; conditions: BaF3, 72 h; outline: as §1
# NIH3T3 [7] = test: Antiproliferative activity against mouse NIH/3T3 cells expressing TPR-Met after 72 hrs; assay type: functional, cell-based; conditions: NIH3T3, 72 h; outline: as §1
# NIH3T3 [8] = test: Antiproliferative activity against mouse NIH/3T3 cells after 72 hrs; assay type: functional, cell-based; conditions: NIH3T3, 72 h; outline: as §1
# [9] = Clearance in mouse at 2.5 mg/kg, iv; assay type: ADME, organism-based; set-up: dose 2.5 mg/kg, route intravenous; conditions: in vivo
# Outline: (§3)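 Single iv dose to mice in DMSO/Tween 80/normal saline vehicle, reduced to 2.5 mg/kg because of poor solubility. Clearance and half-life were taken from plasma concentration-time data. Average of three runs.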
# [10] = Volume of distribution at steady state in mouse at 2.5 mg/kg, iv; assay type: ADME, organism-based; set-up: dose 2.5 mg/kg, route intravenous; conditions: in vivo, read-out: Vdss
# [11] = Half life in mouse at 2.5 mg/kg, iv; assay type: ADME, organism-based; set-up: dose 2.5 mg/kg, route intravenous; conditions: in vivo; outline: as §3
# [12] = Cmax in mouse at 20 mg/kg, po; assay type: ADME, organism-based; set-up: dose 20 mg/kg, route oral; conditions: in vivo
# Outline: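 Oral 20 mg/kg single dose to mice, vehicle DMSO/Tween 80/normal saline. Cmax was read from the plasma concentration-time profile. Average of three runs.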
# [13] = Tmax in mouse at 20 mg/kg, po; assay type: ADME, organism-based; set-up: dose 20 mg/kg, route oral; conditions: in vivo
# [14] = AUC (0 to infinity) in mouse at 20 mg/kg, po; assay type: ADME, organism-based; set-up: dose 20 mg/kg, route oral, time infinity; conditions: plasma
# Outline: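 Mice dosed orally at 20 mg/kg in DMSO/Tween 80/normal saline vehicle; plasma concentration-time profile used to derive AUC0-∞. Values are the average of three runs.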
# [15] = Oral bioavailability in mouse at 20 mg/kg; assay type: ADME, organism-based; conditions: in vivo
# MKN-45 = test: Antiproliferative activity against human MKN45 cells after 72 hrs; conditions: MKN-45, 72 h
# NCI-H1993 = test: Antiproliferative activity against human NCI-H1993 cells after 72 hrs; conditions: NCI-H1993, 72 h
# SNU-5 = test: Antiproliferative activity against human SNU5 cells after 72 hrs; conditions: SNU-5, 72 h
# SNU1 = test: Antiproliferative activity against human SNU1 cells after 72 hrs; conditions: SNU1, 72 h
# NCI-H441 = test: Antiproliferative activity against human NCI-H441 cells after 72 hrs; conditions: NCI-H441, 72 h
# MDA-MB-231 = test: Antiproliferative activity against human MDA-MB-231 cells after 72 hrs; conditions: MDA-MB-231, 72 h
# MCF7 = test: Antiproliferative activity against human MCF7 cells after 72 hrs; conditions: MCF7, 72 h
# BXPC-3 = test: Antiproliferative activity against human BxPC3 cells after 72 hrs; conditions: BXPC-3, 72 h
# [16] = Clearance in mouse at 10 mg/kg, iv; assay type: ADME, organism-based; set-up: dose 10 mg/kg, route intravenous; conditions: in vivo
# Outline: (§4)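 Single iv dose of 10 mg/kg to mice, vehicle DMSO/Tween 80/normal saline. Clearance and half-life were derived from plasma concentration-time data. Average of three runs.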
# [17] = Volume of distribution at steady state in mouse at 10 mg/kg, iv; assay type: ADME, organism-based; set-up: dose 10 mg/kg, route intravenous; conditions: in vivo, read-out: Vdss
# [18] = Half life in mouse at 10 mg/kg, iv; assay type: ADME, organism-based; set-up: dose 10 mg/kg, route intravenous; conditions: in vivo; outline: as §4
# Chain of Hepatocyte growth factor receptor (Mus musculus) (P16056 whole entry): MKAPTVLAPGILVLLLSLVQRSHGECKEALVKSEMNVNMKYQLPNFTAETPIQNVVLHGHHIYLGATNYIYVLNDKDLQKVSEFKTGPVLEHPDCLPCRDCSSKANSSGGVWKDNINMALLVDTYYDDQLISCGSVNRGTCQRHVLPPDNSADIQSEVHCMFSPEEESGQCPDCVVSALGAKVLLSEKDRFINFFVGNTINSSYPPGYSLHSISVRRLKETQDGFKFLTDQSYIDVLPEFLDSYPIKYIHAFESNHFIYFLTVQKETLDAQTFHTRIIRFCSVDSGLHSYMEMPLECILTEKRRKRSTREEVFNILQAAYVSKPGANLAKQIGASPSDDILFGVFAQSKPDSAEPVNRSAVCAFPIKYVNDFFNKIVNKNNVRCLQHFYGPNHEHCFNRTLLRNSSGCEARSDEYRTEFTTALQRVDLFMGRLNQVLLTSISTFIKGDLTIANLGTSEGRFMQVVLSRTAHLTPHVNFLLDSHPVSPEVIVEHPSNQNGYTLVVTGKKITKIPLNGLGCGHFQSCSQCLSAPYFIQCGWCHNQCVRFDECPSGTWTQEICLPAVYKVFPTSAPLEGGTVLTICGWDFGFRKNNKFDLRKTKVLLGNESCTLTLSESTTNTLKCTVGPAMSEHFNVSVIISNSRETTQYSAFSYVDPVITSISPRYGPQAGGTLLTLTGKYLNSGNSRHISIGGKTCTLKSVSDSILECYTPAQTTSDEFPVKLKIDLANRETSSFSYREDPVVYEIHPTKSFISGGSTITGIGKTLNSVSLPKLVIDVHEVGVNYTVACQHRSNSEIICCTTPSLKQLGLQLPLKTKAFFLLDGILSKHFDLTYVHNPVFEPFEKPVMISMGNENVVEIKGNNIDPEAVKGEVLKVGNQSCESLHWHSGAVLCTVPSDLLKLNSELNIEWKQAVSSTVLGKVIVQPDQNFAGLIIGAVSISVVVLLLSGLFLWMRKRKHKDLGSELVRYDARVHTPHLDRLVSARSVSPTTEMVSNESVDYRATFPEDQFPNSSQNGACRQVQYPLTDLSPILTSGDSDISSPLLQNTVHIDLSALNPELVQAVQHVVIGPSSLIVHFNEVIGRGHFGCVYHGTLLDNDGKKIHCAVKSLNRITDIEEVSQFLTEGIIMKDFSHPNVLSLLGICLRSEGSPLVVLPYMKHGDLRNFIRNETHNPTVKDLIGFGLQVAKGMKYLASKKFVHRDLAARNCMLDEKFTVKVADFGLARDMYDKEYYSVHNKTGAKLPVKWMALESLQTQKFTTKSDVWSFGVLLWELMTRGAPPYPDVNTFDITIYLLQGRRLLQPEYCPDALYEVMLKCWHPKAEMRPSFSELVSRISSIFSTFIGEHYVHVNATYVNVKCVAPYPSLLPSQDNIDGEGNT
# T1 sequence (P08581 whole entry): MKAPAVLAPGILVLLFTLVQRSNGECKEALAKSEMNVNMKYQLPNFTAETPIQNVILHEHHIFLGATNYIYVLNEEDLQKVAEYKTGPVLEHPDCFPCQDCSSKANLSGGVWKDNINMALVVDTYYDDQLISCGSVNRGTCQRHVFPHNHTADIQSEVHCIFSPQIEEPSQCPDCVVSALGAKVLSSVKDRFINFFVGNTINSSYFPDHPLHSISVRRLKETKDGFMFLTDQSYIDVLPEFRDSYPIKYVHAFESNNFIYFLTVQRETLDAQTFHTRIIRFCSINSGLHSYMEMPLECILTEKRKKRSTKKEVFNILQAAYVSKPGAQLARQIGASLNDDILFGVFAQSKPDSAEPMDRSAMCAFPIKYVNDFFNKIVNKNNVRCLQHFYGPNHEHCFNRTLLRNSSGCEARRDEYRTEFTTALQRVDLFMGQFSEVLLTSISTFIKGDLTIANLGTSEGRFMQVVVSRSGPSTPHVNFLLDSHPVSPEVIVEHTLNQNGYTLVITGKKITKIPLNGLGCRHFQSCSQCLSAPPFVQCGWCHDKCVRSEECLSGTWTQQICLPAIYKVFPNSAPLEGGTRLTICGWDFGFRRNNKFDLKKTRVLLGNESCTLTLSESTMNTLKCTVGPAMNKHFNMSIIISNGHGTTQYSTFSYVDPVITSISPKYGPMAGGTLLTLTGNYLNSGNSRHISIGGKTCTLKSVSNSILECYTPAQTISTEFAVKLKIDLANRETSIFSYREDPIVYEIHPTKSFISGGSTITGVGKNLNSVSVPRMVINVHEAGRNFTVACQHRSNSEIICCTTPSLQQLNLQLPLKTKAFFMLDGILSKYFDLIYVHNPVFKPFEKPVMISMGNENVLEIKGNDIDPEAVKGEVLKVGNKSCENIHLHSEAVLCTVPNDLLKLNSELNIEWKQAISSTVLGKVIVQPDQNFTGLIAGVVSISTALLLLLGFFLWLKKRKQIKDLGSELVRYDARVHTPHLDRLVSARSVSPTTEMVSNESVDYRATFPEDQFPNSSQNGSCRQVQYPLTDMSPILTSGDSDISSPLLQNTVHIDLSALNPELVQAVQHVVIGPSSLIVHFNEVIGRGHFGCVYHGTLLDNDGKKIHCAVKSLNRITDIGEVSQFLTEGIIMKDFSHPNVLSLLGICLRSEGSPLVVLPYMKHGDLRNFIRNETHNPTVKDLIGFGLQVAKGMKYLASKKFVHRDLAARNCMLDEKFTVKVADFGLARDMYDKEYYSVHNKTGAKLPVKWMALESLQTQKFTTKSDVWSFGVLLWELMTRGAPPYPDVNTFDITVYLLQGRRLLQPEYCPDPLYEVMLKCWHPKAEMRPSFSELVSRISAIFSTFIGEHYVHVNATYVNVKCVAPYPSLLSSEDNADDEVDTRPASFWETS
smiles,measurement,setting,value
CN1CCN(c2cnc3cccc(-c4ccco4)c3c2)CC1,IC50,[1],12700 nM
CCN1CCN(c2cnc3cc(C(F)(F)F)cc(NCc4cccc(O)c4)c3c2)CC1,IC50,[1],230 nM
CN1CCN(c2cnc3cccc(NC(=O)c4cccn(-c5ccc(F)cc5)c4=O)c3c2)CC1,IC50,[1],5300 nM
CN1CCN(c2cnc3cccc(-c4cccs4)c3c2)CC1,IC50,[1],14300 nM
CCN1CCN(c2cnc3cc(C(F)(F)F)cc(NCc4cccc(C#N)c4)c3c2)CC1,IC50,[1],5.6 nM
CCN1CCN(c2cnc3cc(C(F)(F)F)cc(NCc4ccc(F)cc4)c3c2)CC1,IC50,[1],10000 nM
CCN1CCN(c2cnc3cc(NCc4cccc([N+](=O)[O-])c4)cc(C(F)(F)F)c3c2)CC1,inhibition,[2],46.6%
CN1CCN(c2cnc3cccc(NS(=O)(=O)c4cccc([N+](=O)[O-])c4)c3c2)CC1,IC50,[1],3440 nM
CC(=O)N1CCN(c2cnc3cccc(NC(=S)Nc4cccc([N+](=O)[O-])c4)c3c2)CC1,inhibition,[2],13.9%
CN1CCN(c2cnc3cccc(-c4ccc(F)cc4)c3c2)CC1,inhibition,[2],29.9%
CN1CCN(c2cnc3cccc(NC(=S)Nc4cccc([N+](=O)[O-])c4)c3c2)CC1,inhibition,[2],12.4%
CN1CCN(c2cnc3cccc(NCc4cccc([N+](=O)[O-])c4)c3c2)CC1,IC50,[1],166 nM
CS(=O)(=O)N1CCN(c2cnc3cc(C(F)(F)F)cc(NCc4cccc([N+](=O)[O-])c4)c3c2)CC1,IC50,[1],0.82 nM
same,IC50,BaF3 [3],≥ 50000 nM
same,inhibition,[4],Dose-dependent effect
same,inhibition,[5],Dose-dependent effect
same,IC50,BaF3 [6],8800 nM
same,IC50,NIH3T3 [7],2200 nM
same,IC50,NIH3T3 [8],≥ 50000 nM
same,clearance,[9],43.3 mL/min/kg
same,Vd,[10],1.72 L/kg
same,half-life,[11],0.97 h
same,Cmax,[12],59.3 ng/mL
same,Tmax,[13],1.33 h
same,AUC(0-inf),[14],366 ng·h/mL
same,bioavailability,[15],3.7%
CN1CCN(c2cnc3cc(C(F)(F)F)cc(NCc4cccc(F)c4)c3c2)CC1,IC50,[1],450 nM
CN1CCN(c2cnc3cccc(OCc4cccc(C#N)c4)c3c2)CC1,IC50,[1],12300 nM
CN1CCN(c2cnc3cc(C(F)(F)F)cc(NS(=O)(=O)c4cccc([N+](=O)[O-])c4)c3c2)CC1,IC50,[1],99 nM
CN1CCN(c2cnc3cc(C(F)(F)F)cc(OCc4cccc([N+](=O)[O-])c4)c3c2)CC1,IC50,[1],2.7 nM
CN1CCN(c2cnc3cccc(-c4cccc(O)c4)c3c2)CC1,inhibition,[2],30.7%
CN1CCN(c2cnc3cccc(OC(=O)c4cccn(-c5ccc(F)cc5)c4=O)c3c2)CC1,inhibition,[2],12.6%
CN1CCN(c2cnc3cccc(OC(=O)c4cccc([N+](=O)[O-])c4)c3c2)CC1,inhibition,[2],7.3%
CN1CCN(c2cnc3cccc(NC(=O)Nc4cccc([N+](=O)[O-])c4)c3c2)CC1,inhibition,[2],25.2%
COC(=O)N1CCN(c2cnc3cc(C(F)(F)F)cc(NCc4cccc([N+](=O)[O-])c4)c3c2)CC1,IC50,[1],43 nM
CC(C)(C)OC(=O)N1CCN(c2cnc3cc(C(F)(F)F)cc(NCc4cccc([N+](=O)[O-])c4)c3c2)CC1,IC50,[1],10.6 nM
CC(=O)N1CCN(c2cnc3cccc(NS(=O)(=O)c4cccc([N+](=O)[O-])c4)c3c2)CC1,IC50,[1],2560 nM
CC(=O)N1CCN(c2cnc3cccc(NCc4cccc([N+](=O)[O-])c4)c3c2)CC1,IC50,[1],110 nM
O=[N+]([O-])c1cccc(CNc2cc(C(F)(F)F)cc3ncc(N4CCOCC4)cc23)c1,IC50,[1],0.72 nM
same,IC50,BaF3 [3],≥ 50000 nM
same,inhibition,[4],Dose-dependent effect
same,inhibition,[5],Dose-dependent effect
same,IC50,BaF3 [6],4200 nM
same,IC50,NIH3T3 [7],4000 nM
same,IC50,NIH3T3 [8],≥ 50000 nM
O=[N+]([O-])c1cccc(CNc2cc(C(F)(F)F)cc3ncc(N4CCCCC4)cc23)c1,IC50,[1],3.4 nM
CCN1CCN(c2cnc3cc(C(F)(F)F)cc(NCc4cccc([N+](=O)[O-])c4)c3c2)CC1,IC50,[1],1.01 nM
same,IC50,BaF3 [3],10100 nM
same,inhibition,[4],Dose-dependent effect
same,inhibition,[5],Dose-dependent effect
same,IC50,BaF3 [6],370 nM
same,IC50,NIH3T3 [7],2600 nM
same,IC50,NIH3T3 [8],13200 nM
CN1CCN(c2cnc3cccc(OS(=O)(=O)c4cccc([N+](=O)[O-])c4)c3c2)CC1,IC50,[1],1200 nM
CN1CCN(c2cnc3cccc(-c4ccc5ccccc5c4)c3c2)CC1,IC50,[1],5800 nM
CC(=O)N1CCN(c2cnc3cccc(NC(=O)Nc4cccc([N+](=O)[O-])c4)c3c2)CC1,IC50,[1],22400 nM
Cc1[nH]c(/C=C2\C(=O)Nc3ccc(S(=O)(=O)N(C)c4cccc(Cl)c4)cc32)c(C)c1C(=O)N1CCN(C)CC1,IC50,[1],14 nM
same,IC50,BaF3 [3],6400 nM
same,IC50,BaF3 [6],530 nM
same,IC50,NIH3T3 [7],6500 nM
same,IC50,NIH3T3 [8],≥ 50000 nM
same,IC50,MKN-45,1300 nM
same,IC50,NCI-H1993,7300 nM
same,IC50,SNU-5,800 nM
same,IC50,SNU1,7000 nM
same,IC50,NCI-H441,13000 nM
same,IC50,MDA-MB-231,11000 nM
same,IC50,MCF7,6200 nM
same,IC50,BXPC-3,16000 nM
CN1CCN(c2cnc3cc(NCc4cccc([N+](=O)[O-])c4)cc(C(F)(F)F)c3c2)CC1,inhibition,[2],8.9%
CN1CCN(c2cnc3cccc(OCc4cccc([N+](=O)[O-])c4)c3c2)CC1,IC50,[1],140 nM
CN1CCN(c2cnc3cccc(-c4cccc([N+](=O)[O-])c4)c3c2)CC1,IC50,[1],2300 nM
CN1CCN(c2cnc3cc(C(F)(F)F)cc(NCc4cccnc4)c3c2)CC1,IC50,[1],160 nM
CN1CCN(c2cnc3cccc(OCc4cccc(F)c4)c3c2)CC1,inhibition,[2],25.8%
CCOC(=O)CN1CCN(c2cnc3cc(C(F)(F)F)cc(NCc4cccc([N+](=O)[O-])c4)c3c2)CC1,IC50,[1],0.77 nM
same,IC50,BaF3 [3],14100 nM
same,inhibition,[4],Dose-dependent effect
same,inhibition,[5],Dose-dependent effect
same,IC50,BaF3 [6],1400 nM
same,IC50,NIH3T3 [7],5900 nM
same,IC50,NIH3T3 [8],≥ 50000 nM
same,clearance,[16],40.5 mL/min/kg
same,Vd,[17],1.36 L/kg
same,half-life,[18],1.13 h
same,Cmax,[12],279 ng/mL
same,Tmax,[13],0.5 h
same,AUC(0-inf),[14],700 ng·h/mL
same,bioavailability,[15],8.2%
O=[N+]([O-])c1cccc(CNc2cc(C(F)(F)F)cc3ncc(N4CCN(S(=O)(=O)C5CC5)CC4)cc23)c1,IC50,[1],0.84 nM
same,IC50,BaF3 [3],≥ 50000 nM
same,inhibition,[4],Dose-dependent effect
same,inhibition,[5],Dose-dependent effect
same,IC50,BaF3 [6],500 nM
same,IC50,NIH3T3 [7],1400 nM
same,IC50,NIH3T3 [8],≥ 50000 nM
O=C(O)CN1CCN(c2cnc3cc(C(F)(F)F)cc(NCc4cccc([N+](=O)[O-])c4)c3c2)CC1,IC50,[1],4.4 nM
O=[N+]([O-])c1cccc(CNc2cc(C(F)(F)F)cc3ncc(N4CCNCC4)cc23)c1,IC50,[1],2.2 nM
